Experimental data from ChEMBL document CHEMBL4033747, “Design and synthesis of a novel inhibitor of T. Viride chitinase through an in silico target fishing protocol” (Bioorg Med Chem Lett, 2017).
Converted amounts (≈) assume the structure as drawn.

Assays:
[1] = target: Chitinase (Hypocrea rufa, UniProt D2K848); assay: Inhibition of Trichoderma viride chitinase incubated for 10 mins to 3 hrs using 4-nitrophenyl N-acetyl-beta-D-glucosaminide substrate by spectrophotometry
Summary of the method: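 Commercial Trichoderma viride chitinase preincubated with varying inhibitor concentrations directly in the reading plate, room temperature, 3 h. Substrate 4-nitrophenyl N-acetyl-β-D-glucosaminide then added. […] IC50 and Ki calculated from these readings.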

[2] = tested on: Candida albicans; assay: Antifungal activity against Candida albicans incubated for 24 hrs by visual and spectrophotometry method; type: functional
[3] = tested on: Meyerozyma guilliermondii; assay: Antifungal activity against Candida guillermondii incubated for 24 hrs by visual and spectrophotometry method; type: functional
[4] = tested on: Pichia kudriavzevii; assay: Antifungal activity against Candida krusei incubated for 24 hrs by visual and spectrophotometry method; type: functional
[5] = tested on: Candida parapsilosis; assay: Antifungal activity against Candida parapsilosis incubated for 24 hrs by visual and spectrophotometry method; type: functional; conditions: Lodderomyces parapsilosis
[6] = tested on: Candida tropicalis; assay: Antifungal activity against Candida tropicalis incubated for 24 hrs by visual and spectrophotometry method; type: functional
[7] = tested on: Kluyveromyces marxianus; assay: Antifungal activity against Candida kefyr incubated for 24 hrs by visual and spectrophotometry method; type: functional
[8] = tested on: Nakaseomyces glabratus; assay: Antifungal activity against Candida glabrata incubated for 24 hrs by visual and spectrophotometry method; type: functional

Sequence of Chitinase (D2K848 whole entry): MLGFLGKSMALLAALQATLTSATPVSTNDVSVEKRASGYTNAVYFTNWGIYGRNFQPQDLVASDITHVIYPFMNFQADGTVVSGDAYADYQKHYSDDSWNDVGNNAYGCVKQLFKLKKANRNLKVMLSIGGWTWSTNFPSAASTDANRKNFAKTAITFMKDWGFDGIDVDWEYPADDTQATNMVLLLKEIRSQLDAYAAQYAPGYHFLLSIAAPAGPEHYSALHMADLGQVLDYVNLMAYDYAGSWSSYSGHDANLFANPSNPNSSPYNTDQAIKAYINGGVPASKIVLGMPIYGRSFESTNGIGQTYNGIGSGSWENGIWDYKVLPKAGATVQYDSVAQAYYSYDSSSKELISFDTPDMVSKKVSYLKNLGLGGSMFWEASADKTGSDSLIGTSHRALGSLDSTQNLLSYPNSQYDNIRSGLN

| SMILES | IC50 [1] | Ki [1] | MIC90 [2] | MIC90 [3] | MIC90 [4] | MIC90 [5] | MIC90 [6] | MIC90 [7] | MIC90 [8] |
| --- | --- | --- | --- | --- | --- | --- | --- | --- | --- |
| C/C=C/CNC(=N)NCCCCCCN1CCCCCCCCNC(=N)NC1=O | 111 µM | 35.8 µM | – | – | – | – | – | – | – |
| C#CCNC(=N)NCCCCCCN1CCCCCCCCNC(=N)NC1=O | 97 µM | 31.3 µM | – | – | – | – | – | – | – |
| CNC(=O)NC(=N)NCCCCCCCCN1CCCCCCOc2ccccc2CNC(=N)NC1=O | 0.68 µM | 0.22 µM | 25 µg/mL (≈ 48.4 µM) | 25 µg/mL (≈ 48.4 µM) | 12 µg/mL (≈ 23.2 µM) | 25 µg/mL (≈ 48.4 µM) | 12 µg/mL (≈ 23.2 µM) | 6 µg/mL (≈ 11.6 µM) | 25 µg/mL (≈ 48.4 µM) |
| C=C(C)CNC(=N)NCCCCCCN1CCCCCCCCNC(=N)NC1=O | 108 µM | 34.8 µM | – | – | – | – | – | – | – |
| C/C=C/CNC(=N)NCCCCCCCCN1CCCCCCOc2ccccc2CNC(=N)NC1=O | 35.5 µM | 14.1 µM | 4 µg/mL (≈ 7.79 µM) | 2 µg/mL (≈ 3.89 µM) | 4 µg/mL (≈ 7.79 µM) | 2 µg/mL (≈ 3.89 µM) | 1 µg/mL (≈ 1.95 µM) | 2 µg/mL (≈ 3.89 µM) | 16 µg/mL (≈ 31.1 µM) |
| C/C=C/CNC(=N)NCCCCCCCCN1CCCCCCCCNC(=N)NC1=O | 157 µM | 50.8 µM | – | – | – | – | – | – | – |
| CCNC(=N)NCCCCCCN1CCCCCCCCNC(=N)NC1=O | 140 µM | 45.3 µM | – | – | – | – | – | – | – |
| N=C(NCCCCCCCCN1CCCCCCCCNC(=N)NC1=O)NCC1CC1 | 130 µM | 42 µM | – | – | – | – | – | – | – |
| C/C=C/CNC(=N)NCCCCCCCCN1CCCCCOc2ccccc2CNC(=N)NC1=O | 55 µM | 17.8 µM | – | – | – | – | – | – | – |
